DENV2 CPE = inhibitors of DENV2 cytopathic effect, primary screen, cell-based, plate reader, single concentration; DENV2-infected cells, cytopathic effect rescue; CPE inhibition, % at 9.99 µM; 350,000 compounds, 1.7% hits; AID 651640, 2012; in the data active = CPE inhibition above about 20%, passing the limit was not always enough; inconclusive = no clear call, values can overlap the other calls; tested in BHK-21 cells;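 also: 0% = median of neutral control wells and 100% = median of positive control wells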
Statin myotox sup = suppressors of statin myotoxicity in C2C12 myotubes, primary screen, cell-based, single point, plate reader. C2C12 myotubes + simvastatin, ATP luminescence, 48 h; scaled: DMSO 0, geranylgeraniol control 100. rescue of ATP level, % at 7.49 µM. 330,000 compounds, 0.78% hits;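 active = mean ATP rescue above about 67%, or every replicate alone reaching that limit, limit read from the data, passing the limit was not always enough; inconclusive = no clear call, values can overlap the other calls; inactive = mean under the limit and some replicate under it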;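 also: myotubes were challenged with 10 µM simvastatin during compound exposure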
E-sel inducer = E-selectin induction in HUVECs, primary screen, imaging, HUVEC, immunofluorescence imaging, single point; P16581; normalized: neutral wells 0, TNF-alpha wells 100; activation, % at 7.58 µM; 260,000 compounds, 0.37% hits; AID 686992, 2013;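 active = mean E-selectin-positive cell signal at least 10% of the positive control, reached in at least 60% of replicates, without over 20% cell loss; inconclusive = no rule given, readout overlaps actives, possibly toxicity-flagged; inactive = the rest, including those meeting only one limit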
Target sequence (P16581 whole entry, looked up): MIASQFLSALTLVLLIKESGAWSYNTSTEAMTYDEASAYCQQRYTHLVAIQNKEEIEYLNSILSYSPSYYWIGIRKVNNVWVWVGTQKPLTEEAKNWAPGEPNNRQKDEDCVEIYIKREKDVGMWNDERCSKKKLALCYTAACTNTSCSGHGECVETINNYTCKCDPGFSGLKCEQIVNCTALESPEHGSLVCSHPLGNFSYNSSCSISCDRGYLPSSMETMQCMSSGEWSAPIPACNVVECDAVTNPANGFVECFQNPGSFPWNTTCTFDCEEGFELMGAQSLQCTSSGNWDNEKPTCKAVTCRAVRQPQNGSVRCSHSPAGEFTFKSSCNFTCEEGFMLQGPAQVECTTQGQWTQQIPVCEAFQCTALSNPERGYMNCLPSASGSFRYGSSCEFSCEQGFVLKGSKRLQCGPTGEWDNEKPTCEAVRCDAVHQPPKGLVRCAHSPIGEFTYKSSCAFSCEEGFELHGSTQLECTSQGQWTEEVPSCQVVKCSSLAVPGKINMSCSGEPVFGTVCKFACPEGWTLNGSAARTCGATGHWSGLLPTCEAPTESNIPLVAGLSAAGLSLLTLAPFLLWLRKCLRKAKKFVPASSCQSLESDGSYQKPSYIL
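material = human umbilical vein endothelial cells (HUVEC), E-selectin induction | quantity = 3,000 cells/well | medium = EGM-2 growth medium on 0.1% gelatin-coated wells | technique = immunofluorescence imaging | read-out basis = % PE-positive cells | control set = TNF-alpha positive control, DMSO neutral control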
An asterisk follows results filed as active; ? = inconclusive; . = no result given. Compounds with a hit are over-represented: about 2.2% of the library has one in this group of screens.

SMILES | DENV2 CPE | Statin myotox sup | E-sel inducer
Cc1ccc(S(=O)(=O)N2CCCCC2)cc1NC(=O)c1cc(=O)[nH]c2ccccc12 | 77* | 3 | .
Cc1cc(-c2onc(C)c2C(=O)N/N=C/c2ccccc2)no1 | -5 | 7 | .
CN(CC(=O)Nc1cccc2ccccc12)C(=O)c1ccc(NC(=O)CC#N)cc1 | -3 | 8 | 0
Cc1ccccc1NC(=O)c1ccc(C)c(S(=O)(=O)NCc2cccnc2)c1 | 6 | 0 | 0
O=C1OCCN1S(=O)(=O)Nc1ccccc1 | 11 | 11 | 0
CN1C(=O)c2cc(NC(=O)Cc3cccs3)ccc2OC[C@H]2O[C@@H](CC(=O)NCc3ccc(-c4ccccc4)cc3)CC[C@@H]21 | 7 | 45 | 1
O=S(=O)(c1ccc2c(c1)OCCO2)N1CCN(c2ccccc2)CC1 | . | -1 | .
COc1cc(C(=O)N2CCN(C3CCCCC3)CC2)cc(OC)c1OC | -3 | 13 | .
C[C@@H]1CN([C@H](C)CO)C(=O)c2cc(NC(=O)Nc3ccc(C(F)(F)F)cc3)ccc2O[C@@H](C)CCCCO[C@H]1CN(C)Cc1ccccc1 | -11 | . | 0
COc1ccccc1NC(=O)N[C@H]1CC[C@H](CCNS(=O)(=O)c2ccc(Cl)cc2)O[C@@H]1CO | -4 | -6 | 0
O=C(C[C@H]1C[C@@H]2c3cc(NC(=O)NC4CCCCC4)ccc3O[C@@H]2[C@@H](CO)O1)NCc1ccccn1 | -1 | -7 | 0
O=C(C[n+]1ccsc1)c1ccccc1 | 31* | . | -1
COc1ccc(NC(=O)N(C)C[C@H]2Oc3ccc(NC(=O)NC4CCCCC4)cc3CC(=O)N([C@@H](C)CO)C[C@@H]2C)cc1 | -4 | 40 | -1
CO[C@@H]1CN(C)C(=O)c2ccc(NC(=O)c3cccc(F)c3)cc2OC[C@@H](C)NC[C@H]1C | 31* | 3 | 0
CCCn1c(-c2cccnc2Cl)nc2cc(Cl)c(Cl)cc21 | -4 | 72* | .
C[C@@H]1CN([C@H](C)CO)C(=O)c2cc(C#CCN(C)C)cnc2O[C@H]1CN(C)C(=O)c1ccc2c(c1)OCO2 | -3 | -2 | 0
C[C@@H]1CN([C@@H](C)CO)C(=O)c2cc(NC(=O)CCC(F)(F)F)ccc2O[C@@H](C)CCCCO[C@H]1CN(C)S(=O)(=O)c1ccc(Cl)cc1 | 15 | . | 0
CO[C@@H]1CN(C)C(=O)c2cc(NC(=O)c3cnccn3)ccc2OC[C@@H](C)NC[C@@H]1C | -2 | 1 | 3
CCC1=C2CC[C@H]3C(=O)N(C)C(=O)[C@H]3[C@H]2[C@@]2(Cc3ccccc3)C(=NCCOC)OC(=O)N2C1=O | 40* | 11 | 0
C[C@@H]1CN([C@H](C)CO)C(=O)c2cc(NC(=O)Nc3ccc(C(F)(F)F)cc3)ccc2O[C@@H]1CN(C)Cc1ccc(C(=O)Nc2ccccc2N)cc1 | -8 | 113* | 21
C[C@@H]1CN([C@@H](C)CO)C(=O)Cc2cc(NC(=O)Nc3ccccc3)ccc2O[C@H]1CN(C)S(=O)(=O)c1ccccc1 | -8 | 6 | 0
C[C@@H]1CN([C@H](C)CO)C(=O)c2cc(NC(=O)CCC(F)(F)F)ccc2O[C@H]1CN(C)Cc1ccc(C(F)(F)F)cc1 | ? | 6 | -21
NC(=O)c1ccccc1NC(=O)COC(=O)C1(c2ccccc2)CC1 | 32* | 5 | .
C[C@H]1CN([C@@H](C)CO)C(=O)Cc2cc(NS(=O)(=O)c3ccc(F)cc3)ccc2O[C@H]1CN(C)S(=O)(=O)c1ccc(Cl)cc1 | -3 | 27 | 198*
C[C@H](CO)N1C[C@H](C)[C@H](CN(C)C(=O)C2CCOCC2)Oc2ncc(C#CC(C)(C)O)cc2C1=O | 13 | 8 | 0
SMILES | DENV2 CPE | Statin myotox sup | E-sel inducer
CCOC(=O)c1cnn(-c2ccccc2)c1-c1ccccc1 | . | 3 | .
O=C(C[C@H]1CC[C@@H](NC(=O)c2cccc(F)c2)[C@H](CO)O1)Nc1nccs1 | 0 | 16 | 1
CO[C@@H]1CN(C)C(=O)c2ccc(NC(=O)Nc3ccccc3)cc2OC[C@@H](C)N(C(C)=O)C[C@@H]1C | 51* | -1 | 0
CC(C)(C)OC(=O)C[C@@H]1C/C=C\C[C@@H](CC(=O)N[C@@H](CO)Cc2ccccc2)C(=O)NC[C@@H](c2ccccc2)OC1=O | 11 | 10 | 26
C[C@H](CO)N1C[C@H](C)[C@H](CN(C)C(=O)NC2CCCCC2)Oc2ccc(NC(=O)Nc3cccc4ccccc34)cc2CC1=O | -4 | 6 | -3
CCCC#Cc1ccc2c(c1)O[C@@H](CN(C)Cc1ccncc1)[C@H](C)CN([C@@H](C)CO)S2(=O)=O | 5 | -90 | 0
O=C(C[C@H]1CC[C@@H]2[C@H](COC[C@H](O)CN2Cc2ccccc2)O1)NCCCN1CCOCC1 | -2 | 5 | 0
CC=Cc1ccc2n(c1=O)C[C@H]1[C@H](CO)[C@@H](C(=O)NCc3ccc4c(c3)OCO4)[C@@H]2N1C(=O)CC (mixture of isomers) | -15 | 1 | 0
Cc1c(C(=O)OC(C)C)sc(N)c1C(=O)OC(C)C | 48* | . | .
C[C@@H]1CN([C@H](C)CO)C(=O)c2cc(NS(=O)(=O)c3ccccc3)ccc2O[C@@H]1CN(C)Cc1ccc(C(F)(F)F)cc1 | -12 | 15 | 1
COC(=O)C[C@@H]1CC[C@@H]2[C@@H](COc3ccc(NC(=O)NC(C)C)cc3C(=O)N2C)O1 | ? | -17 | 0
CCOC(=O)CN1C(=O)S/C(=C\c2ccc3c(c2)OCO3)C1=O | 13 | 19 | 0
O=C(C[C@H]1CC[C@H](NC(=O)Nc2cc(F)ccc2F)[C@H](CO)O1)NCc1ccccn1 | -1 | 11 | 0
Cc1nn(C)cc1CNC(=O)Nc1cccc(Cl)c1 | . | 113* | .
O=C(Cc1ccccn1)N1CC2(C1)[C@H](c1ccccc1)[C@@H](CO)N2C(=O)c1ccncc1 | 45* | . | 0
CCCCN1C[C@H](Cc2ccccc2)[C@@H](CC(=O)Nc2ccccc2)C1=O | 56* | 3 | .
COc1ccc(CNC(=O)C[C@H]2C[C@H]3c4cc(NC(=O)NC5CCCC5)ccc4O[C@H]3[C@@H](CO)O2)cc1 | 4 | 2 | 1
O=C(C[C@@H]1C[C@H]2c3cc(NC(=O)NC4CCCC4)ccc3O[C@H]2[C@H](CO)O1)NCc1ccncc1 | 1 | 2 | 0
